Results published in ChEMBL document CHEMBL4325907, “Diaryl hydroxylamines as pan or dual inhibitors of indoleamine 2,3-dioxygenase-1, indoleamine 2,3-dioxygenase-2 and tryptophan dioxygenase” (Eur J Med Chem, 2019).
Active and inactive are the calls of the source. The calls are words filed in the database; no cut-off is given here.

Tests used:
[1] = target: T1, Tryptophan 2,3-dioxygenase (Homo sapiens, UniProt P48775); assay: Inhibition of TDO (unknown origin) at 100 uM using L-tryptophan as substrate by spectrophotometric method relative to control
Target sequence in this assay (P48775 whole entry, looked up): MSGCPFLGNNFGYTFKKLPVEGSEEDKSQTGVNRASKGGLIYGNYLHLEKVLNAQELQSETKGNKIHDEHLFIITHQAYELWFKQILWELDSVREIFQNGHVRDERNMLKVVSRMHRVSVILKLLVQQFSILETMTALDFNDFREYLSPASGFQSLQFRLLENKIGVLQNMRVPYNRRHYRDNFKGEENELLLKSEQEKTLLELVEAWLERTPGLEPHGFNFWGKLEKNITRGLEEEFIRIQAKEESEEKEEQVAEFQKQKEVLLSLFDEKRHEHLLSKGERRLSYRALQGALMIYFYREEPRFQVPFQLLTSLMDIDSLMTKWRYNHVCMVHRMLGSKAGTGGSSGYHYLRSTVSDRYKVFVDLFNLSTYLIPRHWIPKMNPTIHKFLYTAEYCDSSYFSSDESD

[2] = Cytotoxicity against human HeLa cells assessed as cell viability up to 100 uM relative to control; format: cell-based; conditions: read-out: Activity
[3] = target: T2, Indoleamine 2,3-dioxygenase 2 (Mus musculus, UniProt Q8R0V5); assay: Inhibition of mouse IDO2 expressed in human T-REx cells using L-tryptophan as substrate after 20 hrs; format: cell-based
T2 sequence (Q8R0V5 whole entry): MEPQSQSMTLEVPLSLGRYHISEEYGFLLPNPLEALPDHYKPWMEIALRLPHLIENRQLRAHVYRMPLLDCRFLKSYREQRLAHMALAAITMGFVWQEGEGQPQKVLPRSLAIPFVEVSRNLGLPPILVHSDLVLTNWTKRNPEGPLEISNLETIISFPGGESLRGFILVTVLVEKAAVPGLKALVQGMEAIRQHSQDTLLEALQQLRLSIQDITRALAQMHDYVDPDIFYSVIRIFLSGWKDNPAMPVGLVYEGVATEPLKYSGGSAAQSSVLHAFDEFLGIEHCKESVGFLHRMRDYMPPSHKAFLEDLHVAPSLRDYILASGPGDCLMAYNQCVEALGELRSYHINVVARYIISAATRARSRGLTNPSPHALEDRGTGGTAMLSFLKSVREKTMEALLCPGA
Procedure, shortened: (§1)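 HeLa cells (endogenous human IDO1) were induced with 100 ng/mL IFNγ for 24 h at 100 μM Trp. T-REx cells carried tet-regulated human TDO (2 ng/mL doxycycline, 24 h, 100 μM Trp) or mouse IDO2 (doxycycline plus 8 mM 5-aminolevulinic acid, 20 μM hemin, 4 mM Trp, 48 h). After induction, compound serial dilutions were added in medium with final Trp 100 μM (IDO1/TDO) or 2 mM (IDO2) for 20 h at 37 °C. Read-out was TCA fixation, 65 °C hydrolysis, then p-dimethylaminobenzaldehyde colour.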

[4] = target: T1, Tryptophan 2,3-dioxygenase; assay: Inhibition of human TDO expressed in human T-REx cells using L-tryptophan as substrate after 20 hrs; format: cell-based; procedure, shortened: as §1
Target sequence in this assay (P48775 whole entry): as the sequence (P48775 whole entry, looked up) above

[5] = target: T3, Indoleamine 2,3-dioxygenase 1 (Homo sapiens, UniProt P14902); assay: Inhibition of IDO1 (unknown origin) at 100 uM using L-tryptophan as substrate by spectrophotometric method relative to control
Target sequence in this assay (P14902 whole entry, looked up): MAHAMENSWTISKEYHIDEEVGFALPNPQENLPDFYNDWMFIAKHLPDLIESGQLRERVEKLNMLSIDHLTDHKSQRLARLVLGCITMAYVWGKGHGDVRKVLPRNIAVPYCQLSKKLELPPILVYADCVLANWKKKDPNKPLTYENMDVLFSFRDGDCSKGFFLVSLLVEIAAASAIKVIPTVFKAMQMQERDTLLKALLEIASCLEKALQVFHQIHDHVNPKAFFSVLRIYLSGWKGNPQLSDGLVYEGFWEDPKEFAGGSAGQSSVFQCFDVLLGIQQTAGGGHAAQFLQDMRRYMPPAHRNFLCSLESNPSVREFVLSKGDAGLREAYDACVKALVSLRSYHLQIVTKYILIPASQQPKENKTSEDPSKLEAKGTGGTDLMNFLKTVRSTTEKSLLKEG

[6] = target: T4, Indoleamine 2,3-dioxygenase 2 (Homo sapiens) (UniProt Q6ZQW0); assay: Inhibition of IDO2 (unknown origin) at 100 uM using L-tryptophan as substrate by spectrophotometric method relative to control
T4 sequence (whole entry): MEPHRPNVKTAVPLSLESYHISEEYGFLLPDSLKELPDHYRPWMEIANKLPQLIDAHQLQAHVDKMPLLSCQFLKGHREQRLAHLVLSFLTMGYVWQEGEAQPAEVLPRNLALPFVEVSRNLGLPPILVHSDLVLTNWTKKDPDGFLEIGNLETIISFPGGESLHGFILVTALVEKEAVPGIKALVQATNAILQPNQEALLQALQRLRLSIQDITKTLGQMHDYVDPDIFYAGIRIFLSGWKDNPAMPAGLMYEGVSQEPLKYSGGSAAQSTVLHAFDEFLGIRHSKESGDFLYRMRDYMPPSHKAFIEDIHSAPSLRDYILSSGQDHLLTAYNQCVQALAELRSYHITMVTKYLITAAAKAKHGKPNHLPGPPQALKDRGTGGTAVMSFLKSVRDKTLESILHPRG

[7] = target: T3, Indoleamine 2,3-dioxygenase 1; assay: Inhibition of IDO1 in human HeLa cells using L-tryptophan as substrate after 20 hrs; format: cell-based; procedure, shortened: as §1
Target sequence in this assay (P14902 whole entry): as the sequence (P14902 whole entry, looked up) above

[8] = target: T3, Indoleamine 2,3-dioxygenase 1; assay: Inhibition of IDO1 (unknown origin) using L-tryptophan as substrate by spectrophotometric method
Target sequence in this assay (P14902 whole entry): as the sequence (P14902 whole entry, looked up) above

[9] = target: T1, Tryptophan 2,3-dioxygenase; assay: Inhibition of TDO (unknown origin) using L-tryptophan as substrate by spectrophotometric method
Target sequence in this assay (P48775 whole entry): as the sequence (P48775 whole entry, looked up) above

[10] = target: T3, Indoleamine 2,3-dioxygenase 1; assay: Inhibition of IDO1 in human HeLa cells at IC50 using L-tryptophan as substrate after 24 hrs in presence of 100% human serum by LC-MS/MS analysis; format: cell-based
Target sequence in this assay (P14902 whole entry, looked up): as the sequence (P14902 whole entry, looked up) above

[11] = target: T1, Tryptophan 2,3-dioxygenase; assay: Inhibition of TDO (unknown origin) at 200 uM using L-tryptophan as substrate by spectrophotometric method relative to control
Target sequence in this assay (P48775 whole entry, looked up): as the sequence (P48775 whole entry, looked up) above

[12] = target: T3, Indoleamine 2,3-dioxygenase 1; assay: Inhibition of IDO1 (unknown origin) at 200 uM using L-tryptophan as substrate by spectrophotometric method relative to control
Target sequence in this assay (P14902 whole entry, looked up): as the sequence (P14902 whole entry, looked up) above

[13] = target: T4, Indoleamine 2,3-dioxygenase 2 (Homo sapiens); assay: Inhibition of IDO2 (unknown origin) at 200 uM using L-tryptophan as substrate by spectrophotometric method relative to control
Homo sapiens [14] = species on record: Homo sapiens; assay: Selectivity ratio of IC50 for inhibition of mouse IDO2 expressed in human T-REx cells to IC50 for inhibition of human TDO expressed in human T-REx cells; format: cell-based; procedure, shortened: as §1
[15] = Selectivity ratio of IC50 for inhibition of mouse IDO2 expressed in human T-REx cells to IC50 for inhibition of IDO1 in human HeLa cells; format: cell-based; procedure, shortened: as §1
[16] = target: T5, Indoleamine 2,3-dioxygenase 2 (Homo sapiens, UniProt Q6ZQW0); assay: Inhibition of IDO2 (unknown origin) using L-tryptophan as substrate by spectrophotometric method
T5 sequence (Q6ZQW0 whole entry): T4 sequence (whole entry)

Homo sapiens [17] = species on record: Homo sapiens; assay: Selectivity ratio of IC50 for inhibition of human TDO expressed in human T-REx cells to IC50 for inhibition of IDO1 in human HeLa cells; format: cell-based; procedure, shortened: as §1
Homo sapiens [18] = species on record: Homo sapiens; assay: Selectivity ratio of IC50 for inhibition of TDO (unknown origin) to IC50 for inhibition of IDO1 (unknown origin)
Homo sapiens [19] = species on record: Homo sapiens; assay: Selectivity ratio of IC50 for inhibition of IDO2 (unknown origin) to IC50 for inhibition of IDO1 (unknown origin)

SMILES | inhibition [1] [%] | viability [2] [%] | IC50 [3] [µM] | IC50 [4] [µM] | inhibition [5] [%] | inhibition [6] [%] | IC50 [7] [µM] | IC50 [8] [µM] | IC50 [9] [µM] | inhibition [10] | inhibition [11] [%] | inhibition [12] [%] | inhibition [13] [%] | Ratio IC50 (Homo sapiens [14]) | Ratio IC50 [15] | IC50 [16] [µM] | Ratio IC50 (Homo sapiens [17]) | IC50 ([7]; hela) [µM] | Ratio IC50 (Homo sapiens [18]) | Ratio IC50 (Homo sapiens [19])
NOC(c1ccccc1)C1CCCCC1 (stereo not drawn) | 43.6 | ≥ 80 | 40.2 | 2770 | 76 | 88.6 | 21 |  |  |  |  |  |  |  |  |  |  |  |  | 
NOC(c1ccccc1)c1cc(F)cc(F)c1 (stereo not drawn) | 92.6 | ≥ 80 | 8.75 | 3.48 | > 95 | 83 | 0.357 | 4 |  |  |  |  |  |  |  |  |  |  |  | 
NOC(c1ccc(F)cc1)c1ccc(F)cc1 | > 95 | ≥ 80 | 12.1 | 5.15 | > 95 | 73.6 | 1.68 | 9 | 9 |  |  |  |  |  |  |  |  |  |  | 
NOC(c1ccccc1)c1ccc(Cl)cc1Cl (stereo not drawn) | > 95 | ≥ 80 | 7.68 | 4.82 | > 95 | 73 | 1.99 | 4 | 6 | inactive |  |  |  |  |  |  |  |  |  | 
NOC(c1ccccc1)c1cc(C(F)(F)F)cc(C(F)(F)F)c1 (stereo not drawn) |  | 60 | 14.5 | 77.4 |  |  | 3.35 |  |  |  | 50.8 | 56 | 53.3 |  |  |  |  |  |  | 
NOC(c1ccccc1)c1ccsc1 (stereo not drawn) | 93.3 | ≥ 80 | 49.9 | 4.41 | 83 | 76.5 | 3.36 |  |  |  |  |  |  | 10 | 10 |  |  |  |  | 
NOC(CCc1cccc(Cl)c1)c1ccccc1 (stereo not drawn) | 93.1 | ≥ 80 | 20.5 | 58.7 | > 95 | 78.1 | 6.74 | 7 |  |  |  |  |  |  |  |  |  |  |  | 
NOC(c1ccc(Cl)cc1)c1ccc(Cl)cc1 | > 95 | ≥ 80 | 12.5 | 4.53 | > 95 | 69.3 | 1.09 | 3 | 2 |  |  |  |  |  |  |  |  |  |  | 
NOC(c1ccccc1)c1cc(Cl)cc(Cl)c1 (stereo not drawn) | 83.4 | ≥ 80 | 8.66 | 5.7 | > 95 | 69.8 | 0.87 | 2 |  | Active |  |  |  |  |  |  |  |  |  | 
NOC(c1ccccc1)c1cccc(Br)c1 (stereo not drawn) | 92.6 | 60 | 11.8 | 7.15 | > 95 | 77.6 | 0.59 | 1 |  |  |  |  |  |  |  |  |  |  |  | 
NOC(c1ccccc1)c1cc(C(F)(F)F)ccc1F (stereo not drawn) | 73.4 | ≥ 80 | 8.94 | 9.02 | > 95 | 73.8 | 1.09 | 8 |  |  |  |  |  |  |  |  |  |  |  | 
NOC(c1ccccc1)c1ccccc1Cl (stereo not drawn) | 89.8 | ≥ 80 | 10.7 | 21.8 | > 95 | > 95 | 2.48 | 18 |  |  |  |  |  |  | 5 to 10 | 25 | 5 to 10 |  |  | 
NOC(c1ccccc1)c1cccc(Cl)c1Cl (stereo not drawn) | > 95 | ≥ 80 | 8.95 | 4.54 | > 95 | 72.4 | 1.87 | 8 | 9 |  |  |  |  |  |  |  |  |  |  | 
NOC(c1ccccc1)c1ccccc1Br (stereo not drawn) | 90.4 | ≥ 80 | 12.3 | 22.5 | > 95 | 81 | 1.46 | 17 |  |  |  |  |  |  | 5 to 10 |  | 5 to 10 |  |  | 
NOC(c1ccccc1)c1ccc(O)cc1 (stereo not drawn) |  | ≥ 80 | 12.6 | 29.8 |  |  | 2.89 |  |  |  | 48.7 | 18.3 | 72.3 |  |  |  |  |  |  | 
NOC(c1ccccc1)c1ccccc1F (stereo not drawn) | 87.2 | ≥ 80 | 30.5 | 3.92 | > 95 | 77.8 | 1.26 | 12 |  |  |  |  |  | 10 | 10 |  |  |  |  | 
NOC(c1ccccc1)c1cccc(C(F)(F)F)c1F (stereo not drawn) | 93.2 | ≥ 80 | 16.8 | 5.62 | > 95 | 81.1 | 0.933 | 6 |  |  |  |  |  |  |  |  |  |  |  | 
NOC(c1ccccc1)c1ccc(Cl)c(Cl)c1 (stereo not drawn) | > 95 | ≥ 80 | 19.5 | 8.11 | > 95 | > 95 | 1.91 | 2 | 4 |  |  |  |  |  |  | 32 |  |  |  | 
NOC(c1ccccc1)c1ccc(F)cc1F (stereo not drawn) | 90.3 | 60 | 18.9 | 6.37 | > 95 | 46 | 1.21 | 7 |  |  |  |  |  |  |  |  |  |  |  | 
NOC(c1ccccc1)c1cccc(C(F)(F)F)c1 (stereo not drawn) | > 95 | ≥ 80 | 24.7 | 13.6 | 18 |  |  |  | 12 |  |  |  |  |  |  |  |  | 1.73 |  | 
COc1ccccc1C(ON)c1ccccc1 (stereo not drawn) |  | ≥ 80 | 16.5 | 48.8 | > 95 | 80 |  | 23 |  |  |  |  |  |  |  |  |  | 1.11 |  | 
NOC(c1ccccc1)c1cccc(F)c1 (stereo not drawn) | > 95 | ≥ 80 | 9.99 | 6.21 | > 95 | 82 | 0.939 | 5 | 6 |  |  |  |  |  |  |  |  |  |  | 
NOC(c1ccccc1)c1ccc(Cl)cc1 (stereo not drawn) | > 95 | ≥ 80 | 27.8 | 23.7 | > 95 | 74.3 | 7.15 | 5 | 5 |  |  |  |  |  |  |  |  |  |  | 
NS(=O)(=O)NCCNc1nonc1C(=NO)Nc1ccc(F)c(Br)c1 [EPACADOSTAT] |  | ≥ 80 | 18.9 | 25.2 |  |  |  |  |  |  |  |  |  |  |  |  |  |  |  | 
O=C1CC(c2c[nH]c3ccc(F)cc23)C(=O)N1 (stereo not drawn) [PF-06840003] |  | ≥ 80 | 327 | 378 |  |  |  |  |  |  |  |  |  |  |  |  |  |  |  | 
NOC(CCCC(=O)Nc1ccccc1)c1cccc(Cl)c1 (stereo not drawn) | 75.5 | ≥ 80 | 36.1 | 123 | > 95 | 84.3 | 1.43 | 3 |  |  |  |  |  |  |  |  |  |  | > 20 | > 20
